The results in this text go back to the EternaBench riboswitch data.

In the data set the test system is MS2 coat protein. Description: apparent Kd, MS2 coat protein; higher = weaker binding; RNA-MaP array; FMN 200 µM where present. Summed up: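 The apparent Kd is the median of filtered binding-curve fits, one per cluster, to green signal normalised to red-channel RNA signal and control-cluster median Fmax. The clusters were on Illumina sequencing chips, and stalled E. coli RNA polymerase had transcribed the designs on them. Titration used SNAP-549-labelled MS2 coat protein from 0.7 or 1.5 nM, doubling to 3 µM, without and then with constant ligand, in 100 mM Tris-HCl pH 7.5, 80 mM KCl, 4 mM MgCl2, BSA, DTT, yeast tRNA and Tween-20.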

The mark [1] stands for this setting: designed as: OFF switch for flavin mononucleotide, no ligand.
Setting [2] is: ligand present: flavin mononucleotide, designed as: OFF switch for flavin mononucleotide.
Setting [3] is: designed as: ON switch for flavin mononucleotide, no ligand.
Setting [4] is: ligand present: flavin mononucleotide, designed as: ON switch for flavin mononucleotide.

Broadly, the apparent Kd is the concentration giving half-maximal binding under the conditions of the assay. For the sequence “AACAGUAGAGGAUAUACAUGAGGAUCACCCAUGUGAGAAUUACGUGGCGUACCACGAAGUAGAAGGCUACUGGA”, the “apparent Kd” value runs as follows: under setting [1], 61.3 nM; under setting [2], 302 nM.
For “CCUGAGUCAGGAUAUUGUACCAGCCUGAAGCCAGGCUGACCCAAGAAGGGACAUGAGGAUCACCCAUGUGAAAA”, in that order: 27 nM and 25.6 nM.
For “GGAUGACAAAGUCAUCCAAAUCGAACAUGAGGAUCACCCAUGUAGGAUAUCCUACUGAAACAGUAGGAGAAGGACAUGUGCUUU”, in that order: 52.9 nM and 157 nM.
For “GUAGCAACAUGAGGAUCACCCAUGUAGGAUAUCGCUAUUGUAAUCAUGUUACAUGAUUACAAUAGCGAGAAGGACGUGAGCUAC” the same measures were 8.43 nM and 11.4 nM.
Take “CCGGAAGUACAGGAUAUCGUAACGGAAACGUUACGAGAAGGGUAUACAUGAGGAUCACCCAUGUGUCCUACCGG”: the “apparent Kd” value turned out to be 28.3 nM under setting [1] and 26.6 nM under setting [2].
As for “GUGGCCUAGGCACAGGAUAUGUUGCUCGUAACAUGAGGAUCACCCAUGUGCCUAUGAGAUUUAAUGCAGAAGGGUGCACGCCACG”, the “apparent Kd” value under setting [3] amounted to 173 nM and the “apparent Kd” value under setting [4] stood at 17.1 nM.
With “GUCAGCUCGUGAGGAUAUACAACACUGGUUCGGCAGUGUAUUAAGAUCACAUGAGGAUCACCCAUGUAGAAGGCACGAGCUGAU”, the “apparent Kd” value reads like this: under setting [1], 13.6 nM; under setting [2], 280 nM.
For “GAUACACAUGAGGAUCACCCAUGUGAGGAUAUGAUACUAUGUACUUCGGUACAUAGUAUCAGAAGGCACAUUGA” the same measures were 47.6 nM and 76.8 nM.
For “UUUUAACAUGAGGAUCACCCAUGUGAGGAUAUCGAAAUUUAUAUUUAUAUUAAUAAUUCGAGAAGGCACAUUUU” the same measures were 172 nM and 165 nM.
For “AGAUUCAUGGCCCGUUCGGGCUCACAUGAGGAUCACCCAUGUGAGGAUAUGACGUACCUGACUCGUCAGAAGGCGCAUGCGAAU”, in that order: 7.41 nM and 13.7 nM.
Regarding “GCACCAUUGCAAGGAUAUCCUACAGAGGGUGCAGGAGAAGGUGCAUUGGUGAGACUAUAGGACAUGAGGAUCACCCAUGUACCG”, the “apparent Kd” value was 68 nM under setting [3] and 32.7 nM under setting [4].
For “AAAUGCGUAAAGGACACAUGAGGAUCACCCAUGUUUCUGUCCAAGGAUAUGAGGUGAAUGAUCCGUCAGAAGGUGGACUUGCUU”, in that order: 114 nM and 220 nM.
Turning to “UAACAGCAAGGAUAUACGGGCUGUGCUUUUCAUUUCUUACAACAUGAGGAUCACCCAUGUAGAAGGUGCAACAU”, the “apparent Kd” value runs as follows: under setting [1], 32.5 nM; under setting [2], 76.9 nM.
Regarding “UCUAAUUAAAAUGAUUCAUCAACACAGGAUAUACCCGCAACAUGAGGAUCACCCAUGUAGGCCCGGUAGAAGGGUGCUUGGGAG”, the “apparent Kd” value turned out to be 20.5 nM under setting [3] and 6.9 nM under setting [4].
For “GUCGGAAACGACAAAAGUAUGGAUCCAGAAGGCAUGAAACAUGAGGAUCACCCAUGUCAAAGAUAUGAGGAUAUGGAUCCAUAC”, in that order: 4.64 nM and 4.01 nM.
For “AAUUCACAUGAGGAUCACCCAUGUAUUGCGAGCGCGAUUACGUAGGAUAUCCAUCAAAACAGAUAGGAGAAGGGCGUACUAUCU”, in that order: 253 nM and 185 nM.
Turning to “AGGUGACAUGAGGAUCACCCAUGUGAGGAUAUCUGGAUACUCUUUAUUUUAGAUAUCCAGAGAAGGCACACCCU”, the “apparent Kd” value reads like this: under setting [1], 263 nM; under setting [2], 502 nM.
For “CUAAAGCAUGUAGGAUAUGCGUGGCGAAGCUAUGCAGAAGGACAUGAGGAUCACCCAUGUCUUUCCGUCUGCGUACAGACGGAA” the same measures were 19.1 nM and 52.4 nM.
For “AUAAAGCGUGCUACGCAAAAUAACGCAGAAGGCCAACAUGAGGAUCACCCAUGUAAAAGAAAGAUGGAGGAUAUGCGGUUUGGC”, the “apparent Kd” value came out at 46.6 nM under setting [3] and 5.74 nM under setting [4].
In the case of “GCAGCGUAUGUAGGAUAUCGGUCAGUCUCUGAUCGAGAAGGACAUGAGGAUCACCCAUGUAAAUUACCGACUUUGUCGGGCUGC”, the “apparent Kd” value runs as follows: under setting [1], 7.14 nM; under setting [2], 9.62 nM.
Consider “GGACGACACAUGAACAUGAGGAUCACCCAUGUAAAUUCUCAUGAGGAUAUGGAUCCUAAUUGGAUCCAGAAGGCAUGGUCGUCC”, for which the “apparent Kd” value was found to be 1150 nM under setting [3] and 380 nM under setting [4].
Turning to “CUGGUUGUCGAGGAUAUGCACCAGCUCACUGACGCAGAAGGCGACACAUGAGGAUCACCCAUGUCAGUUCGCGU”, the “apparent Kd” value runs as follows: under setting [1], 16.9 nM; under setting [2], 18.9 nM.
For “CUGCUGGAGCUUUGCUUUAGUCGUACAUGAGGAUCACCCAUGUAGGAUAUGGUAGGCUUUGCUUACCAGAAGGAUAGAGUGGUC”, in that order: 93.5 nM and 40.6 nM.
For “GUCUUACAUGAGGAUCACCCAUGUGAGGAUAUCCGCGGCGCCGGGUUUCCGGCGCCGCGGAGAAGGCGCGUGUU”, in that order: 19.2 nM and 22.3 nM.
For the sequence “GGGACUCUAAAUGGGCUGUCGACAUAGGAUAUGAUGUGCGACAUGAGGAUCACCCAUGUAACGAAUUAGAAGGGUGUAGGCAUG”, the “apparent Kd” value under setting [3] stood at 574 nM and the “apparent Kd” value under setting [4] stood at 173 nM.
For “GGUUGACAAAGUCAACCAUUACGAACAUGAGGAUCACCCAUGUAGGAUAUGCUACUCAAAGAGUAGCAGAAGGACAUGUGUCUU”, the “apparent Kd” value is, setting by setting: under setting [1], 30.1 nM; under setting [2], 147 nM.
For the sequence “GGAGCACACAUUUACAUGAGGAUCACCCAUGUCAAAAGACAUGAGGAUAUGGAUCCGAAAAGGAUCCAGAAGGCAUGGUGCUCC”, the “apparent Kd” value under setting [3] was 106 nM and the “apparent Kd” value under setting [4] is 8.38 nM.
Turning to “CUGCUAGUUGAGAAGGGACAACUUGGUGAUCGGACAUGAGGAUCACCCAUGUCAGGAUAUCAGGGUAGACCCAGCAGGGUGAAA”, the “apparent Kd” value was 6.56 nM under setting [1] and 7.83 nM under setting [2].
For “AAUAUAAGAGCUGGUAAACUCAAAACAUGAGGAUCACCCAUGUAGGAUAUCAGCACGAUAAGUGCUGAGAAGGACAUCCAGCUC”, in that order: 15 nM and 16.1 nM.
In the case of “AGGGAGUAAGGAUAUCGGAAAGGACACGAAAGUGACAAAGACGAGAAGGUACAUGAGGAUCACCCAUGUAAAAA”, the “apparent Kd” value under setting [1] was 21.3 nM and the “apparent Kd” value under setting [2] was determined as 20.1 nM.
On to “CUCACUCCAAAGAGCGCGUCUGCCUGAGAAGGGUGCUAAUUAAUUACAUGAGGAUCACCCAUGUCACAGGAUAUCAGGGUCGCU”, for which the “apparent Kd” value is, setting by setting: under setting [3], 622 nM; under setting [4], 230 nM.
For “GCUGUCGCGUGAGGAUAUGGUCGGCUGUGCUGACCAGAAGGCAUGUCGAUAGACAUGAGGAUCACCCAUGUGGUUAGGGCGGCU” the same measures were 790 nM and 313 nM.
For “GCGUUAGAAACACAUGUAUUACAUGAGGAUCACCCAUGUUACUAGGAUAUGUAUUAGAAUUUACAACAGAAGGAGUAAGAACGC”, the “apparent Kd” value by setting is: under setting [1], 10.8 nM; under setting [2], 14.6 nM.
For “CUGGGCGGAGGAUAUGCGGGUUGGGCAUAAGUUCGGCUGGGACAUGAGGAUCACCCAUGUAGAAGGUUGUUCGG”, the “apparent Kd” value came to 40.3 nM under setting [1] and 40 nM under setting [2].
For “CACACCGUAGGAGGAUAUCCCUGGACAUGAGGAUCACCCAUGUUUAGCCCGUCCUCAUGUUAGUCGGAGAAGGCCUAGUGGUCG” the same measures were 36.7 nM and 37.6 nM.
“CAGCACGGAAACAAAGUCUUCGGACAUGAGGAUCACCCAUGUAAGGAUAUGCCUACUAAAAGUAGGCAGAAGGUACGCGUGCUG”: the “apparent Kd” value runs as follows: under setting [1], 18.9 nM; under setting [2], 50.9 nM.
For “AUCAGCUCGUCAGGAUAUACUUCACUGCGUCAGCAGUGUGGUAAGAUCACAUGAGGAUCACCCAUGUAGAAGGGACGAGCUGAU”, in that order: 6 nM and 8.71 nM.
For “GCGUACAUAUCAGGAUAUCAUAUUAUUGUUUUACUCAGUGUAUACAUGAGGAUCACCCAUGUUCUUGAGAAGGGAUAUGUACGC”, the “apparent Kd” value runs as follows: under setting [1], 8.22 nM; under setting [2], 9.91 nM.
For “CAGUACUGAGGAUAUACAUGAGGAUCACCCAUGUGUUCCAGCGAGGAAACUAGCAAAAGUAGAAGGCAGUACUG” the same measures were 20.4 nM and 278 nM.
For “UGUUGUAUUACAGGAUAUCUAUUAUUUUUAGUUAGAGAAGGGUAUUCACAUGAGGAUCACCCAUGUAUAUACGAGGAAGUUGUG”, the “apparent Kd” value reads like this: under setting [3], 43.5 nM; under setting [4], 44.3 nM.
With “UAGGUACGAGGAUAUACAUAGAUACAGACACAUGUAGAUGUACAUGAGGAUCACCCAUGUAGAAGGCGUAUAUA”, the “apparent Kd” value reads like this: under setting [1], 67.8 nM; under setting [2], 237 nM.
Take “AAAAAAAAAGUGCAGGAUAUCCUCAUGGCUACAUGAGGAUCACCCAUGUGAAGAAAAGCACAUGAGGAGAAGGGCACAAAAAAAAA”: the “apparent Kd” value is, setting by setting: under setting [3], 23.4 nM; under setting [4], 12.3 nM.
In the case of “CCUGUGUGAGGAUAUGGUGUUGGCCACAAGGAAUAGCUCCUCCAGAAGGCACAUGAGGAUCACCCAUGUCGUGG”, the “apparent Kd” value stood at 17.6 nM under setting [1] and 80.3 nM under setting [2].
For “UCAUUUAAUACAGGAUAUGUUAGUAUACAGUUGAUUGGUUAUUACAUAAUAACAGAAGGGUAGAACAUGAGGAUCACCCAUGUA”, the “apparent Kd” value came to 254 nM under setting [3] and 131 nM under setting [4].
For “GCCAUCGCAUGAGGAUAUGCUCCGGUUUCCGGAGCAGAAGGCAUGUCGUAAGACAUGAGGAUCACCCAUGUAGUUAAGAUGGCA” the same measures were 1100 nM and 54.7 nM.
With “CGAGAUCUUGAGAAGGCAUAAUAUAUAAUACCACAUGUUUACAUGAGGAUCACCCAUGUUUCCAAUGAGGAUAUCAGGAUUUCG”, the “apparent Kd” value amounted to 19.6 nM under setting [1] and 14.8 nM under setting [2].
For “AUCAGCUCGUCAGGAUAUGCGUCACUGCUUCGGCAGUGUGGUAAGAUCACAUGAGGAUCACCCAUGUAGAAGGGACGAGCUGAU” the same measures were 9.91 nM and 75.2 nM.
As to “AUCAUGUUAGGAUAUACAAGAAAAGAAAAGAAAGAAAAGAAGUAGAAGGAACAUGAGGAUCACCCAUGUAAGAA”, the “apparent Kd” value is, setting by setting: under setting [1], 27.3 nM; under setting [2], 45.4 nM.
